# Screening data (PubChem BioAssay)
# Apaf-1 inh: inhibitors of human Apaf-1 apoptosome; AID 489030; reconstituted apoptosome caspase-3 activity, DEVD-Rh110 fluorescence; 330,000 compounds, 0.71% hits; inhibition, % at 20 µM; active means inhibition of at least 40% at 20 µM
#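 Material: reconstituted apoptosome with Apaf-1, cytochrome c, caspase-9, procaspase-3, dATP / Buffer or medium: pH 7.5 Hepes buffer with CHAPS, BSA, DTT / Also added: cytochrome c with DEVD-Rh110 / Schedule: compound with Apaf-1, dATP, procaspase-3 30 min, then 50 min reaction, room temperature / Technique: rhodamine 110 fluorescence at Ex 480/Em 540 nm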
# Fh CTSL1 inh: blocks F. hepatica cathepsin L1 in PFM18AAP counter-screen. AID 1906. recombinant F. hepatica cathepsin L1, Z-Leu-Arg-MCA fluorescence. inhibition, % at 5.96 µM. 300,000 compounds, 0.49% hits;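 active means inhibition above the mean of all tested compounds plus 3 SD, set per screening campaign, cut at about 17% in these data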
# GSTO1 inh: blocks human GSTO1 in RBBP9 counter-screen | inhibition, % at 5.96 µM | 300,000 compounds, 1.1% hits | P78417 | AID 1974 | recombinant GSTO1, activity-based probe fluorescence polarization;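 active means inhibition above the campaign mean inhibition plus 3 SD, cut at about 35% in these data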
# TDP2 inh: blocks human TDP2 phosphodiesterase activity; O95551; recombinant TDP2, T5PNP hydrolysis, p-nitrophenol absorbance 415 nm; 370,000 compounds, 0.34% hits; inhibition, % at 12.8 µM;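 active means inhibition above the mean of all tested compounds plus 3 SD, set per campaign, cut at about 25% in these data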
#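 Incubation: 2 h at 37 °C; Test system: recombinant human TDP2; Quantity: enzyme 120 nM; Read-out basis: percent inhibition; Medium: 50 mM Tris-HCl pH 7.5 with Mg2+, KCl, DTT, BSA; Repeats: single replicate; Compound: 12.8 µM single point, 1% DMSO; Signal: epi absorbance; Reagent: 5 mM T5PNP chromogenic substrate; Benchmarks: no-enzyme high, DMSO-plus-enzyme low.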
# PAD4 FP inh: blocks human protein arginine deiminase 4 | Q9UM07 | recombinant PAD4, RCA probe fluorescence polarization | inhibition, % at 6.36 µM | 330,000 compounds, 0.41% hits | AID 485272;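 active means percent inhibition above a cutoff equal to the mean of all tested compounds plus 3 SD, cut at about 15% in these data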
# Target sequence (Q9UM07 whole entry, looked up): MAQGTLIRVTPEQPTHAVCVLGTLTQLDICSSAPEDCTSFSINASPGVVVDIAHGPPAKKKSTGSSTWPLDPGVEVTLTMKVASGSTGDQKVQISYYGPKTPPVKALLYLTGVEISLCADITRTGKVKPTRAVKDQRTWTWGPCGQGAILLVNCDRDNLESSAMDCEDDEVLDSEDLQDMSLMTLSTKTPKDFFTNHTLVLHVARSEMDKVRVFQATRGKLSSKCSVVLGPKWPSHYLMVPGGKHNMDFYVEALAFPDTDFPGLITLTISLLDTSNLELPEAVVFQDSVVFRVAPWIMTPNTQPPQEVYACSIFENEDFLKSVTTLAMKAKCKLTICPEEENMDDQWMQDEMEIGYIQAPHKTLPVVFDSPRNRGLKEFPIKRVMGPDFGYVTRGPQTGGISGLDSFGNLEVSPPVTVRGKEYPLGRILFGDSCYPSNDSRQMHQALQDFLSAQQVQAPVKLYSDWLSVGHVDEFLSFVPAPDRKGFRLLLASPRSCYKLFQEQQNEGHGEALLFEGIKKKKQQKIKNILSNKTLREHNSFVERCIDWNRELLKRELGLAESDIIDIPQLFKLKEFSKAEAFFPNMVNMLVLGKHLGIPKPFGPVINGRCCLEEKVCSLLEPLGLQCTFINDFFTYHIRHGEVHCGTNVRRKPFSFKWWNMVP
# Apaf-1 inh conf2: Apaf-1 inhibition, single-dose confirmed. shares compounds with Apaf-1 inh. reconstituted apoptosome, caspase-3 DEVD-Rh110 fluorescence. inhibition, % at 20 µM. 1,800 compounds, 25% hits. AID 504614;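 active means mean inhibition of at least 40% at 20 µM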
# Rh110 quench: counter-screen for Apaf-1 inhibitors: fluorescence interference. shares compounds with Apaf-1 inh. Rh110 fluorescence interference, quenched caspase reaction. activation (fluorescence interference), % at 20 µM. 1,800 tested, under 10 active. AID 504615;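 active means signal rise of 40% or more at 20 µM, treated as a fluorescence artifact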
# Apaf1 inh interf: shows fluorescence interference in the Apaf-1 inhibitor assay format; shares compounds with Apaf-1 inh; fluorescence interference counterscreen, Apaf-1 assay format; IC50, µM; 460 tested, under 10 active; call rule not given here
# Numbers stand for hits; n = inactive; x = no result given. Compounds with a hit are over-represented: about 1.8% of the library has one in this group of screens.
SMILES,Apaf-1 inh,Fh CTSL1 inh,GSTO1 inh,TDP2 inh,PAD4 FP inh,Apaf-1 inh conf2,Rh110 quench,others
CCn1cc(C(=O)NC(C)C23CC4CC(CC(C4)C2)C3)cn1 (stereo not given),n,n,n,n,n,x,x,
Cc1c(/C=N/Nc2nc3ccccc3[nH]2)c2ccccc2n1C,43,n,n,n,n,n,n,
CC(C)=CC([C@]12C[C@H](CO)N[C@@H]1Nc1ccccc12)S(=O)(=O)c1ccccc1 (stereo not given in full),x,x,x,n,x,x,x,
COc1cccc(N2CCN(CC(=O)Nc3ccccc3C(=O)NCCc3ccccc3)CC2)c1,50,x,x,n,n,n,n,
CN(C)c1cc(N/N=C\c2ccccc2)nc(N(C)C)n1,95,n,n,n,n,89,n,Apaf1 inh interf=n
OCCN1CCN(CCCN2c3ccccc3Sc3ccc(Cl)cc32)CC1,46,n,n,n,n,n,n,
CN(C)S(=O)(=O)c1cccc(C(=O)Nc2ccc(Cl)cn2)c1,n,n,n,n,n,x,x,
CCOC(=O)Cn1cc(C#N)c2ccccc21,n,n,n,n,n,x,x,
COC(=O)C1=C(C)N(CC2CC2)C(=NCc2cccc(C(F)(F)F)c2)N[C@H]1c1ccccc1,57,x,x,x,n,n,n,
CCC(CO)Oc1cc(NCc2ccc(OC)cc2)c2ncn(C(C)C)c2c1 (stereo not given),n,x,x,n,n,x,x,
CCCCNC(=O)/C=C1\Sc2ccccc2NC1=O,n,n,n,n,n,x,x,
Cc1ccc(C(=O)N2CCCN(c3nc4cc5c(cc4cc3C#N)OCO5)CC2)cc1,67,n,n,n,n,n,n,
Cc1cccc(NC(=O)C2CCCN2S(=O)(=O)c2cccnc2)c1C (stereo not given),x,x,x,n,x,x,x,
Cc1cccc2sc(N(CCCN(C)C)C(=O)c3ccc(S(=O)(=O)N4CCc5ccccc5C4)cc3)nc12,63,n,n,n,n,n,n,
Cc1ccc(S(=O)(=O)N2CCCC2C(=O)N2CCc3ccccc3C2)cc1 (stereo not given),x,x,x,n,x,x,x,
COc1ccccc1CCC[C@@H](CCS(=O)(=O)C(C)C)CC1CCCCC1,x,x,x,n,x,x,x,
CN1N=C(C(C)(C)C)CC1=O,41,n,n,n,n,n,n,
c1ccc(CC2CCN(c3nc4ccccc4n4nnnc34)CC2)cc1,58,n,n,n,n,n,n,
C[C@H]1[C@@H](OC(=O)Nc2cccc(Cl)c2)CC[C@@]23CCCN2C(=O)CCC[C@@H]13,x,x,x,n,x,x,x,
C#CCOCCOCCOCCNc1nc(N2CCN(C(=O)[C@H](Cc3cc4ccccc4[nH]3)n3cc([C@@H](N)C(C)CC)nn3)CC2)nc(N2CCN(C(=O)[C@H](CCCCN)n3cc([C@@H](N)CC(C)C)nn3)CC2)n1 (stereo not given in full),41,n,n,x,n,n,n,
O=C(NCCc1ccccc1)c1ccccc1SCC(=O)N1CCCC1,60,n,n,n,n,n,n,
CCCN1C(=O)/C(=C/c2cc(C)n(C)c2C)SC1=Nc1ccc(OC)cc1,41,n,n,n,n,n,n,
COc1cccc(C2NC(=S)NC(C)=C2C(C)=O)c1 (stereo not given),x,x,x,n,x,x,x,
O=C(CSc1nnc(-c2ccc(Cl)cc2)n1-c1ccccc1)Nc1ccc2c(c1)OCCO2,x,x,x,n,x,x,x,
N#Cc1c(N(CCO)CCO)nc(N)c2c(N)nc3c(c12)CC(=O)N3Cc1cccs1,73,n,n,x,n,42,n,Apaf1 inh interf=n
SMILES,Apaf-1 inh,Fh CTSL1 inh,GSTO1 inh,TDP2 inh,PAD4 FP inh,Apaf-1 inh conf2,Rh110 quench,others
CCN(CC(=O)Nc1ccc(NC(C)=O)cc1)C(=O)c1ccccc1Sc1ccccc1C#N,56,x,x,n,n,n,n,
Cc1ccccc1C(=O)NC(=S)Nc1ccccc1N1CCCC1,n,n,n,n,n,x,x,
Cc1cccc(N2CCN(C(=O)c3ccc4nc(-c5ccco5)c(-c5ccco5)nc4c3)CC2C)c1 (stereo not given),60,n,n,n,n,n,n,
COc1ccc(/C=C/S(=O)(=O)NCC(C)C)c(CNC(=O)OC(C)(C)C)c1,x,x,x,n,x,x,x,
COC(=O)C1=C(C)N(Cc2cccc(C(F)(F)F)c2)C(=NCc2cc(OC)c(OC)c(OC)c2)NC1c1ccccc1C(F)(F)F (stereo not given),x,x,x,n,x,x,x,
O=C(C[C@H]1C[C@H](C(=O)N2CCOCC2)[C@@]2(CCC3CCCC3)c3[nH]c4cc(-c5ccco5)ccc4c3CCN2C1=O)NCCCn1ccnc1,62,x,x,n,n,n,n,
Oc1ccccc1/C=N/Nc1cc(N2CCCC2)nc(N2CCCC2)n1,98,n,73,n,n,100,n,Apaf1 inh interf=n
NC(=O)[C@H](Cc1cc2ccccc2s1)NC(=O)[C@@H]1CC2(CC(c3cccc(NC(=O)[C@@H]4CCC(=O)N4)c3)=NO2)CN1C(=O)/C=C/Sc1ccccc1 (stereo not given in full),n,n,n,n,n,x,x,
COC(=O)C[C@H]1CC[C@@H]2[C@H](COc3ccc(NC(=O)NCc4ccccc4)cc3C(=O)N2C)O1,x,x,x,n,x,x,x,
O=S(=O)(NCC(c1ccccc1)N1CCNCC1)c1ccc(Cl)cc1 (stereo not given),43,n,n,n,n,n,n,
CCCCc1cc(=O)oc2cc(OCC(=O)NCCN3CCOCC3)c(Cl)cc12,61,n,n,n,n,n,n,
COC(=O)C1=C(C)N(Cc2ccccc2)C(=NCc2cccc(C(F)(F)F)c2)N[C@H]1c1cccc(C(F)(F)F)c1,74,x,x,x,n,n,n,
CCCC[C@H](C(=O)N(CC)c1ccccc1)[C@@H](O)c1ccc(Cl)cc1,x,x,x,n,x,x,x,
CC1CN(c2ccnc3cc(Cl)ccc23)CCN1C(=O)c1ccc(Cl)cc1 (stereo not given),x,x,x,n,x,x,x,
COc1ccc(/C=C2/C(=O)N(c3cccc(F)c3)N=C2C)c(OC)c1,90,n,n,n,n,n,n,
CCOc1ccccc1NC1=C(OC)C(=O)C(Nc2ccccc2OCC)=C(OC)C1=O,x,x,x,n,x,x,x,
COc1ccc(C2/C(=C(/O)c3ccc4c(c3)CC(C)O4)C(=O)C(=O)N2CCCn2ccnc2)cc1 (stereo not given),42,n,n,n,n,n,n,
COCCN=C1N[C@@H](c2cccc(C(F)(F)F)c2)C(C(=O)OC)=C(C)N1Cc1ccccc1,n,n,n,n,n,x,x,
CCc1cc2c(nc1CC)CCCN2S(=O)(=O)c1ccc(C)cc1,x,x,x,n,x,x,x,
O=C(C(=NNc1ccccc1)c1ccccc1)c1ccccc1,x,x,x,n,x,x,x,
O=C(C[C@H]1C[C@H](C(=O)N2CCCCC2)[C@@]2(CCc3ccccc3)c3[nH]c4cc(-c5ccco5)ccc4c3CCN2C1=O)NCCN1CCOCC1,48,x,x,n,n,n,n,
